What all share (format): functional
Assay [1] deals with Melanocyte-stimulating hormone receptor. Description: In vitro potency of compound to stimulate melanosome dispersion in frog (Rana pipiens) skin relative to alpha-MSH.
In assay [2] the test system is lizard. Description: In vitro potency of compound to stimulate melanosome dispersion in lizard skin relative to alpha-MSH. In a few lines:
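Isolated Anolis carolinensis lizard skins were scored in vitro for melanosome dispersion (darkening) across the entire dose-response range. Relative potency is the ratio of the α-MSH concentration giving 50% response to the peptide concentration giving 50% response.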

The nature of assay [3]: In vitro potency of compound to stimulate adenylate cyclase activity in melanoma cells relative to alpha-MSH. In a few lines:
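Particulate membranes from Cloudman S-91 mouse melanoma tumors grown in DBA/2J mice were used as a cell-free system, 56 μg of protein per assay. Adenylate cyclase activity was measured as conversion of [α-³²P]ATP to [³²P]cAMP, with cAMP isolated by the Salomon method. Full dose-response curves were run in triplicate. Potency is relative to α-MSH: concentration of α-MSH at 50% response divided by that of the peptide.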

For `CSCC[C@H](NC(C)=O)C(=O)N[C@@H](CCC(=O)O)C(=O)N[C@@H](Cc1c[nH]cn1)C(=O)N[C@@H](Cc1ccccc1)C(=O)N[C@@H](CCCN=C(N)N)C(=O)N[C@@H](Cc1c[nH]c2ccccc12)C(=O)NCC(N)=O`, the results for the Potency in assay [1] and in assay [2] were 0.0003 and 0.004, respectively.
For Ac-YEHFRWG-NH2, the results for the Potency in assay [1], in assay [2] and in assay [3] were 0.0002, 0.0006 and 0.001, respectively.
Turning to `CCCC[C@H](NC(C)=O)C(=O)N[C@@H](CCC(=O)O)C(=O)N[C@@H](Cc1c[nH]cn1)C(=O)N[C@H](Cc1ccccc1)C(=O)N[C@@H](CCCN=C(N)N)C(=O)N[C@@H](Cc1c[nH]c2ccccc12)C(=O)NCC(N)=O`, the results for the Potency in assay [1], in assay [2] and in assay [3] were 0.02, 10 and 7.7, respectively.
The like results for `CCCC[C@H](NC(C)=O)C(=O)N[C@@H](CCC(=O)O)C(=O)N[C@@H](Cc1c[nH]cn1)C(=O)N[C@@H](Cc1ccccc1)C(=O)N[C@@H](CCCN=C(N)N)C(=O)N[C@@H](Cc1c[nH]c2ccccc12)C(=O)NCC(N)=O` were, in that order, 0.002, 0.06 and 0.09.
Regarding `CSCC[C@H](N)C(=O)N[C@@H](CCC(=O)O)C(=O)N[C@@H](Cc1c[nH]cn1)C(=O)N[C@@H](Cc1ccccc1)C(=O)N[C@@H](CCCN=C(N)N)C(=O)N[C@@H](Cc1c[nH]c2ccccc12)C(=O)NCC(=O)O`, the Potency in assay [1] turned out to be 1e-05; in assay [2], 4e-05.

The values are drawn from ChEMBL document CHEMBL1122123 (1982).
